# Source: PubChem BioAssay
# Shown are actives, neighbours in structure and some others; about 3.8% of the full set was active somewhere.
# KCNK3 block – human KCNK3 channel inhibition, primary screen; O14649; CHO-KCNK3 thallium flux, FluxOR fluorescence; active compounds read low; B-score at 10 µM; actives 0.84% (n = 340,000); AID 602410;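 active means B-score under library mean minus 4 SD, starting fluorescence ratio at most library mean plus 5 SD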;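 further: more negative B-score means stronger inhibition of thallium flux through KCNK3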
# KCNQ1 act – potentiators or activators of human KCNQ1 potassium channel; P51787; B-score at 10 µM; CHO-K1 KCNQ1, thallium flux FluxOR fluorescence; active compounds read high; actives 0.35% (n = 310,000);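 active means fluorescence ratio B-score, a plate-corrected score, at least three library SD, with initial intensity B-score within 5 SD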
#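 Material: CHO-K1 cells stably expressing KCNQ1. Medium: assay buffer for compound exposure, DMSO matched across wells. Reagent: K+/Tl+ depolarizing stimulus. Compound dosing: single-concentration screen. Times: 37 °C overnight plating, 90-min dark dye load, 20-min compound pretreatment. Technique: FluxOR Tl+ flux fluorescence.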
# hERG protect – shields human hERG channel from block by proarrhythmic agents; CHO-hERG, FluxOR thallium flux, dofetilide IC70 present; activation (rescue from dofetilide block), less the hit threshold, % at 10 µM; actives 0.51% (n = 310,000);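 active means activation above the mean of controls blocked by dofetilide plus 5 SD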;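 further: thallium influx through hERG after potassium depolarization seen as dye fluorescence rise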
# Kir21 inh – blocks the mouse Kir2.1 inward-rectifier potassium channel. P35561. HEK293-Kir2.1, FluxOR thallium flux fluorescence; active compounds read low. B-score at 10 µM. actives 0.85% (n = 310,000). AID 1672;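 active means fluorescence ratio B-score at or below minus 3 SD of library scores, with starting-brightness B-score within 2 SD, cut at about -4.2 in these data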;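 further: channel flux triggered by added potassium and thallium sulfate stimulus; B-score of peak minus minimum fluorescence over baseline after thallium stimulus; more negative B-score means stronger Kir2.1 block with less thallium influx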
# Target sequence (P35561 whole entry, looked up): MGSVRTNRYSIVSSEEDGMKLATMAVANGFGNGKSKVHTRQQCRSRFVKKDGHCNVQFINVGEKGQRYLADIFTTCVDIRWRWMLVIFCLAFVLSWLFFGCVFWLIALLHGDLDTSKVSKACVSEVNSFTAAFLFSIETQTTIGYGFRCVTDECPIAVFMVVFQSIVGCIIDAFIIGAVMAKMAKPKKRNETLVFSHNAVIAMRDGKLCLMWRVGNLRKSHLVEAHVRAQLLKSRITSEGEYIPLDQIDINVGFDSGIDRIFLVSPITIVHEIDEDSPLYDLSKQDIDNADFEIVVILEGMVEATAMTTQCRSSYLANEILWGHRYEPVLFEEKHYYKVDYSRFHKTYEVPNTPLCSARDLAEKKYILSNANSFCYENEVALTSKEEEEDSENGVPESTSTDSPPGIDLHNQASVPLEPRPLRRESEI
# KCNK9 inh – inhibitors of human KCNK9 two-pore domain potassium channel; Q9NPC2; HEK293 KCNK9, FluxOR thallium flux fluorescence; active compounds read low; B-score at 10 µM; actives 1.2% (n = 310,000); AID 488922;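 active means ratio B-score over 3 SD below the library mean, with starting fluorescence within 5 SD of its mean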;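 further: negative B-score means less thallium flux so channel inhibition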
# KCNQ1 block – inhibitors of human KCNQ1 potassium channel; CHO-K1 KCNQ1, FluxOR thallium flux fluorescence; active compounds read high; B-score at 10 µM; AID 2642; actives 1.3% (n = 310,000);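 active means compounds whose thallium flux B-score, printed positive for inhibition, exceeds three library SD while starting fluorescence stays within three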;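 further: channel opened by potassium depolarization with thallium stimulus after 20 min compound exposure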
# KCNK9 inh conf – human KCNK9 inhibitor confirmation; shares compounds with KCNK9 inh; HEK293 KCNK9 cells, FluxOR thallium flux fluorescence; inhibition, % at 10 µM; actives 43% (n = 4,900);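 active means thallium signal inhibited by more than 5 SD of the compound-free buffer control wells, on both duplicate plates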;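 further: 0% = assay buffer control wells without compound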
# Kir2-1 spec – tests whether KCNK9 modulators also affect mouse Kir2.1 | actives 4% (n = 4,900) | inhibition, % at 10 µM | Kir2.1 cells, FluxOR thallium flux fluorescence | AID 492993 | shares compounds with KCNK9 inh;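 active means thallium signal drop more than 5 SD beyond the mean of the no-compound control wells, seen in both duplicate plates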;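 further: signal is fluorescence rise after thallium addition divided by baseline fluorescence; plate controls were assay buffer only for no effect and full block by chlorpromazine control for full effect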
# HEK293 Tl ctr – non-induced cell nonspecific activity of KCNK9 modulators. actives 40% (n = 4,900). non-induced KCNK9-HEK293, FluxOR thallium flux. shares compounds with KCNK9 inh. AID 492997. inhibition, % at 10 µM;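 active means thallium signal drop beyond 5 SD of the untreated control mean, on both duplicate plates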;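 further: plate controls were buffer only IC0 wells for no effect and SID17386958 at its maximal inhibitory level for full effect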
# An asterisk follows results filed as active; i = inactive; . = no result given.
SMILES,KCNK3 block,KCNQ1 act,hERG protect,Kir21 inh,KCNK9 inh,KCNQ1 block,KCNK9 inh conf,Kir2-1 spec,HEK293 Tl ctr
CCc1ccc(C2C(C#N)=C(N)SC(N)=C2C#N)cc1,i,i,-13,-1.3,i,i,.,.,.
CCOCCn1c(N2CCN(c3ccccc3)CC2)nc2c1c(=O)n(C)c(=O)n2C,i,i,-12,-0.89,i,i,.,.,.
Cn1nnnc1SCC(=O)Nc1ccc(C(=O)N2CCN(Cc3ccccc3F)CC2)cc1,i,.,.,.,.,.,.,.,.
O=C(COC(=O)c1ccc[n+]([O-])c1)Nc1ccc([N+](=O)[O-])cc1Cl,i,.,.,.,.,.,.,.,.
CCOC(=O)N1CCN(C(=O)c2cc3c(s2)-c2c(C)cccc2OC3)CC1,i,i,-4,-0.01,i,i,.,.,.
O=C(/C=C/c1ccccc1Cl)N(c1ccccn1)C1CCCCC1,i,i,-7,-0.14,-12*,i,58%*,i,32%*
CN(CC(=O)Nc1ccccc1C(=O)NC1CC1)Cc1ccc(N(C)C)cc1,i,.,.,.,.,.,.,.,.
Cc1cccc(N2CCN(C(=O)c3c(C)nn(Cc4ccccc4Cl)c3C)CC2)c1C,i,i,-11,-0.37,i,i,i,i,i
Cc1ccc(C(c2nnnn2Cc2cccs2)N2CCN(Cc3ccc4c(c3)OCO4)CC2)cc1 (centres undefined),i,i,-18,-2.2,-12*,i,i,i,32%*
O=C(Nc1ccccc1)NC1CC2CCC(C1)N2Cc1nnnn1Cc1ccc2c(c1)OCO2 (centres undefined),i,i,-13,0.13,i,i,.,.,.
COc1cc([N+](=O)[O-])ccc1NC(=O)COC(=O)c1ccc(NC(N)=O)cc1,i,i,-5,0.33,i,i,.,.,.
Cc1ccc(NC(=O)CN2C(=O)NC(C)(C3CC3)C2=O)cc1S(=O)(=O)N1CCCCC1 (centres undefined),i,.,.,.,.,.,.,.,.
O=C(Cc1ccc([N+](=O)[O-])cc1)N1CCCCCC1,i,i,-9,-0.84,i,i,.,.,.
Cc1ccc(NC(=O)CN2CCOCC2)cc1C,i,i,-8,0.03,i,i,.,.,.
Cc1ccc(NC2CCCN(C(=O)c3ccc4[nH]ccc4c3)C2)cc1C (centres undefined),i,i,-6,1.9,i,i,i,i,i
C=CCCC(=O)Nc1nc(C)c(-c2csc(Nc3cc(OC)ccc3OC)n2)s1,i,i,-4,1.3,-8.7*,i,56%*,i,28%*
O=C(Oc1c(Br)cc(C(=S)N2CCOCC2)cc1Br)c1ccc(Cl)cc1,i,i,2,-0.89,i,i,.,.,.
Cc1nn(C(C)C(=O)Nc2sc3c(c2C#N)CCCC3)c(C)c1[N+](=O)[O-] (centres undefined),i,i,0,0.42,i,i,.,.,.
C=C(c1ccc(O)cc1)c1ccc(O)cc1,i,i,-18,0.59,-11*,i,46%*,i,i
O=S(=O)(Nc1nc2ccccc2nc1Nc1cccc(S(=O)(=O)N2CCCCC2)c1)c1ccccc1,i,i,-21,-4,i,i,i,i,25%*
O=C(CCCCC(=O)Nc1ccccc1Cl)Nc1ccccc1Cl,i,i,-7,1.2,i,i,.,.,.
CC(=O)c1ccc(C(=O)N2CCCC(C(=O)c3ccc(Cl)cc3)C2)s1 (centres undefined),i,i,-1,-0.75,i,i,i,i,i
COc1ccccc1/C=C/c1nc(S(=O)(=O)c2ccccc2)c(N(C)C)o1,i,i,-8,-0.35,-11*,i,53%*,i,28%*
